# Molecular target: Phosphatidylinositol 4,5-bisphosphate 3-kinase catalytic subunit gamma isoform (Homo sapiens, UniProt P48736)
# Test: Inhibition of PI3Kgamma (unknown origin) using PIP2 as substrate preincubated for 15 mins followed by substrate addition measured after 60 mins in presence of ATP by HTRF method
# Sequence of Phosphatidylinositol 4,5-bisphosphate 3-kinase catalytic subunit gamma isoform (P48736 whole entry, canonical isoform): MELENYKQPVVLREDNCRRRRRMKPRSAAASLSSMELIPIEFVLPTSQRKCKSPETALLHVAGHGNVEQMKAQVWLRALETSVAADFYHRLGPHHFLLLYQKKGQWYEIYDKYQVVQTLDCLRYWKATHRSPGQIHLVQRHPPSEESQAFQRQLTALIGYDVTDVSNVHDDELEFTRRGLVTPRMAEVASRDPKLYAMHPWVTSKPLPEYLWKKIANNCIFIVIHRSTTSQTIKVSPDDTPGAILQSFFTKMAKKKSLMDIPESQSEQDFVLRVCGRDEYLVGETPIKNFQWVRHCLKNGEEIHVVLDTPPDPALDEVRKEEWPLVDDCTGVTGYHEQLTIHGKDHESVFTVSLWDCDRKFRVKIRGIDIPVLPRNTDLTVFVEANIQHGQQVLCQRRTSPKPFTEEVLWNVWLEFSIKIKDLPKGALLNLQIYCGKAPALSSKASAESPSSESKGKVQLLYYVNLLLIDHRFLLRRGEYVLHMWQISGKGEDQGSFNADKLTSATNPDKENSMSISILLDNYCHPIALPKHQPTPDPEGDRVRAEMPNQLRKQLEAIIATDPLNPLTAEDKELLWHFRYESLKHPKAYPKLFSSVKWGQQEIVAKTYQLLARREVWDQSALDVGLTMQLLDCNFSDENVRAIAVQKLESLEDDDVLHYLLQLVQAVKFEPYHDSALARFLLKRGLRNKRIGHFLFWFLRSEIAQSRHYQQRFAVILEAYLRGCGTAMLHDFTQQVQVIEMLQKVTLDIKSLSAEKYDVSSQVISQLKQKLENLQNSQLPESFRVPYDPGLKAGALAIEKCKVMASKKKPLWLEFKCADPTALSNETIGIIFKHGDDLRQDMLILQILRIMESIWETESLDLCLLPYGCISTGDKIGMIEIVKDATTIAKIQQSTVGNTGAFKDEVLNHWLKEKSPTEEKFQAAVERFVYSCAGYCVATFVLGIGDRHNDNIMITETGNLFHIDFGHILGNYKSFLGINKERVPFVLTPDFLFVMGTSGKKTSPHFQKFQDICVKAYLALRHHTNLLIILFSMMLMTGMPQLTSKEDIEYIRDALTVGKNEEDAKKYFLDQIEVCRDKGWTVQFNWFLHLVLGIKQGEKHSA
row,IC50 [µM],Compound
1,0.2,Cc1nncn1C1CCN(Cc2cc3nc(-c4cccc(O)c4)nc(N4CCOCC4)c3s2)CC1
2,0.158,Oc1cccc(-c2nc(N3CCOCC3)c3sc(CN4CCC(n5cnnc5C(F)(F)F)CC4)cc3n2)c1
3,0.794,FC(F)(F)c1nncn1C1CCN(Cc2cc3nc(-c4cccc5[nH]ncc45)nc(N4CCOCC4)c3s2)CC1
4,1,Cc1nncn1C1CCN(Cc2cc3nc(-c4cccc5[nH]ncc45)nc(N4CCOCC4)c3s2)CC1
5,3.16,FC(F)(F)c1nncn1C1CCN(Cc2cc3nc(-c4cccc5[nH]ccc45)nc(N4CCOCC4)c3s2)CC1
6,0.794,Cc1nnc2n1[C@H]1CCN(Cc3cc4nc(-c5cccc6[nH]ccc56)nc(N5CCOCC5)c4s3)C[C@@H]1CC2 (relative stereo)
7,0.631,FC(F)(F)c1nnc2n1[C@H]1CCN(Cc3cc4nc(-c5cccc6[nH]ccc56)nc(N5CCOCC5)c4s3)C[C@H]1CC2 (relative stereo)
8,0.316,Cc1nnc2n1[C@H]1CCN(Cc3cc4nc(-c5cccc6[nH]ncc56)nc(N5CCOCC5)c4s3)C[C@@H]1CC2 (relative stereo)
9,0.2,Oc1cccc(-c2nc(N3CCOCC3)c3sc(CN4CC[C@H]5[C@@H](CCc6nnc(C(F)(F)F)n65)C4)cc3n2)c1 (relative stereo)
10,0.794,FC(F)(F)c1nnc2n1[C@H]1CCN(Cc3cc4nc(-c5cccc6[nH]ncc56)nc(N5CCOCC5)c4s3)C[C@H]1CC2 (relative stereo)
11,1.58,Cc1nnc2n1[C@H]1CCN(Cc3cc4nc(-c5cccc6[nH]ccc56)nc(N5CCOCC5)c4s3)C[C@H]1CC2 (relative stereo)
12,1,FC(F)(F)c1nnc2n1[C@H]1CCN(Cc3cc4nc(-c5cccc6[nH]ncc56)nc(N5CCOCC5)c4s3)C[C@@H]1CC2 (relative stereo)
13,0.501,Cc1nnc2n1[C@H]1CCN(Cc3cc4nc(-c5cccc(O)c5)nc(N5CCOCC5)c4s3)C[C@@H]1CC2 (relative stereo)
14,0.158,Oc1cccc(-c2nc(N3CCOCC3)c3sc(CN4CC[C@H]5[C@H](CCc6nnc(C(F)(F)F)n65)C4)cc3n2)c1 (relative stereo)
15,0.398,FC(F)(F)c1nnc2n1[C@H]1CCN(Cc3cc4nc(-c5cccc6[nH]ccc56)nc(N5CCOCC5)c4s3)C[C@@H]1CC2 (relative stereo)
16,1.26,Cc1nnc2n1[C@H]1CCN(Cc3cc4nc(-c5cccc6[nH]ncc56)nc(N5CCOCC5)c4s3)C[C@H]1CC2 (relative stereo)

# Molecular target: T1, Phosphatidylinositol 4,5-bisphosphate 3-kinase catalytic subunit delta isoform (Homo sapiens, UniProt O00329)
# T1 sequence (O00329 whole entry): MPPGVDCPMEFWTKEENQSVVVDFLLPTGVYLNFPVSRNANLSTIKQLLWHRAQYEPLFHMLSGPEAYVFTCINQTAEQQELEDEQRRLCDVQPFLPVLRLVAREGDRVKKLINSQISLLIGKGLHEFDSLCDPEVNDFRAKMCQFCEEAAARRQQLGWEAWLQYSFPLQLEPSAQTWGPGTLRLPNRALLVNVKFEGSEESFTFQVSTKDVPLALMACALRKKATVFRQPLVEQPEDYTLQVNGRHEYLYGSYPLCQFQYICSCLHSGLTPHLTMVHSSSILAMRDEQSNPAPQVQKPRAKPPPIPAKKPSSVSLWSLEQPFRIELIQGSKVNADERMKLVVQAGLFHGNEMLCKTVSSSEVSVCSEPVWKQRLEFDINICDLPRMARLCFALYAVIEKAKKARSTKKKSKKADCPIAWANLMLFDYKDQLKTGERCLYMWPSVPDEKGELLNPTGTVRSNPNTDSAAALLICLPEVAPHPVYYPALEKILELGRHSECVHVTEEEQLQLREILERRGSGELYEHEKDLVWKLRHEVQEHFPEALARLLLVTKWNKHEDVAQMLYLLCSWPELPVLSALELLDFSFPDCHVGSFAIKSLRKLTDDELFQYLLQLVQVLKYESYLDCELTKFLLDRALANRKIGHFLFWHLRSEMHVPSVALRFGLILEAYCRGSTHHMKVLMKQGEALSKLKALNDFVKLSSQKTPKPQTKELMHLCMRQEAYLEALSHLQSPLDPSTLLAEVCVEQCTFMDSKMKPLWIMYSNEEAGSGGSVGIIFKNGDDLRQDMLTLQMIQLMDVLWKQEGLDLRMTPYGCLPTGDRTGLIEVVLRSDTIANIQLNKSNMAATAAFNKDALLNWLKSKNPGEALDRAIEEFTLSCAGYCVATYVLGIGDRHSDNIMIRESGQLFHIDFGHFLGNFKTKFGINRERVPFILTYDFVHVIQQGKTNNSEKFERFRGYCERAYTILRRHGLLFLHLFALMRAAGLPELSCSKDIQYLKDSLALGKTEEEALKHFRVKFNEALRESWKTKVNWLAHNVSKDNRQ
# Test: Inhibition of PI3Kdelta (unknown origin) using PIP2 as substrate preincubated for 15 mins followed by substrate addition measured after 60 mins in presence of ATP by HTRF method
# In short: (§1)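 For PI3Kδ, substrate concentration limits measurable potency to about pIC50 9.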
row,IC50 [µM],Compound
1,0.00398,Cc1nncn1C1CCN(Cc2cc3nc(-c4cccc(O)c4)nc(N4CCOCC4)c3s2)CC1
2,0.00251,Oc1cccc(-c2nc(N3CCOCC3)c3sc(CN4CCC(n5cnnc5C(F)(F)F)CC4)cc3n2)c1
3,0.02,FC(F)(F)c1nncn1C1CCN(Cc2cc3nc(-c4cccc5[nH]ncc45)nc(N4CCOCC4)c3s2)CC1
4,0.01,Cc1nncn1C1CCN(Cc2cc3nc(-c4cccc5[nH]ncc45)nc(N4CCOCC4)c3s2)CC1
5,0.02,FC(F)(F)c1nncn1C1CCN(Cc2cc3nc(-c4cccc5[nH]ccc45)nc(N4CCOCC4)c3s2)CC1
6,0.00398,Cc1nncn1C1CCN(Cc2cc3nc(-c4cccc5[nH]ccc45)nc(N4CCOCC4)c3s2)CC1
7,0.001,Cc1nnc2n1[C@H]1CCN(Cc3cc4nc(-c5cccc6[nH]ccc56)nc(N5CCOCC5)c4s3)C[C@@H]1CC2 (relative stereo)
8,0.000794,FC(F)(F)c1nnc2n1[C@H]1CCN(Cc3cc4nc(-c5cccc6[nH]ccc56)nc(N5CCOCC5)c4s3)C[C@H]1CC2 (relative stereo)
9,0.00398,Cc1nnc2n1[C@H]1CCN(Cc3cc4nc(-c5cccc6[nH]ncc56)nc(N5CCOCC5)c4s3)C[C@@H]1CC2 (relative stereo)
10,0.001,Oc1cccc(-c2nc(N3CCOCC3)c3sc(CN4CC[C@H]5[C@@H](CCc6nnc(C(F)(F)F)n65)C4)cc3n2)c1 (relative stereo)
11,0.00251,FC(F)(F)c1nnc2n1[C@H]1CCN(Cc3cc4nc(-c5cccc6[nH]ncc56)nc(N5CCOCC5)c4s3)C[C@H]1CC2 (relative stereo)
12,0.000794,Cc1nnc2n1[C@H]1CCN(Cc3cc4nc(-c5cccc6[nH]ccc56)nc(N5CCOCC5)c4s3)C[C@H]1CC2 (relative stereo)
13,0.00794,FC(F)(F)c1nnc2n1[C@H]1CCN(Cc3cc4nc(-c5cccc6[nH]ncc56)nc(N5CCOCC5)c4s3)C[C@@H]1CC2 (relative stereo)
14,0.000794,Cc1nnc2n1[C@H]1CCN(Cc3cc4nc(-c5cccc(O)c5)nc(N5CCOCC5)c4s3)C[C@@H]1CC2 (relative stereo)
15,0.000631,Oc1cccc(-c2nc(N3CCOCC3)c3sc(CN4CC[C@H]5[C@H](CCc6nnc(C(F)(F)F)n65)C4)cc3n2)c1 (relative stereo)
16,0.00158,FC(F)(F)c1nnc2n1[C@H]1CCN(Cc3cc4nc(-c5cccc6[nH]ccc56)nc(N5CCOCC5)c4s3)C[C@@H]1CC2 (relative stereo)
17,0.00316,Cc1nnc2n1[C@H]1CCN(Cc3cc4nc(-c5cccc6[nH]ncc56)nc(N5CCOCC5)c4s3)C[C@H]1CC2 (relative stereo)

# Molecular target: C-C chemokine receptor type 5 (Homo sapiens, UniProt P51681)
# Sequence (P51681 whole entry): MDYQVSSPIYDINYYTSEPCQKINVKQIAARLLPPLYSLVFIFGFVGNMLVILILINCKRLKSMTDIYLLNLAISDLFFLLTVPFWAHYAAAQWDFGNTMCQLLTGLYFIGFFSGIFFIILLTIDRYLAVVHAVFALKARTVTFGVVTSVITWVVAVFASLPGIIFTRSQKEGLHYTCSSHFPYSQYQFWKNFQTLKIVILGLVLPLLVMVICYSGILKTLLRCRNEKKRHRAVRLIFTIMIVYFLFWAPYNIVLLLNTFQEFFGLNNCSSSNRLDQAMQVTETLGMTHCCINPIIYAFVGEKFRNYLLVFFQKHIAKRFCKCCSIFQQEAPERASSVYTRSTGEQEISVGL
# Test: Antagonist activity at human CCR5 expressed in HEK 293 Glosensor cells assessed as reduction in RANTES-induced intracellular calcium levels preincubated for 30 mins followed by RANTES addition measured at 2 secs time interval for 5 mins by Fluo-4-AM dye based fluorescence assay
# Type: functional, cell-based
row,Kd [µM],Compound
1,0.316,Cc1nnc2n1[C@H]1CCN(CC[C@H](NC(=O)C3CCC(F)(F)CC3)c3ccccc3)C[C@H]1CC2 (racemic)
2,0.01,Cc1nnc2n1[C@@H]1CCN(CC[C@H](NC(=O)C3CCC(F)(F)CC3)c3ccccc3)C[C@@H]1CC2 (relative stereo)

# Molecular target: Phosphatidylinositol 4,5-bisphosphate 3-kinase catalytic subunit beta isoform (Homo sapiens, UniProt P42338)
# Sequence (P42338 whole entry, canonical isoform): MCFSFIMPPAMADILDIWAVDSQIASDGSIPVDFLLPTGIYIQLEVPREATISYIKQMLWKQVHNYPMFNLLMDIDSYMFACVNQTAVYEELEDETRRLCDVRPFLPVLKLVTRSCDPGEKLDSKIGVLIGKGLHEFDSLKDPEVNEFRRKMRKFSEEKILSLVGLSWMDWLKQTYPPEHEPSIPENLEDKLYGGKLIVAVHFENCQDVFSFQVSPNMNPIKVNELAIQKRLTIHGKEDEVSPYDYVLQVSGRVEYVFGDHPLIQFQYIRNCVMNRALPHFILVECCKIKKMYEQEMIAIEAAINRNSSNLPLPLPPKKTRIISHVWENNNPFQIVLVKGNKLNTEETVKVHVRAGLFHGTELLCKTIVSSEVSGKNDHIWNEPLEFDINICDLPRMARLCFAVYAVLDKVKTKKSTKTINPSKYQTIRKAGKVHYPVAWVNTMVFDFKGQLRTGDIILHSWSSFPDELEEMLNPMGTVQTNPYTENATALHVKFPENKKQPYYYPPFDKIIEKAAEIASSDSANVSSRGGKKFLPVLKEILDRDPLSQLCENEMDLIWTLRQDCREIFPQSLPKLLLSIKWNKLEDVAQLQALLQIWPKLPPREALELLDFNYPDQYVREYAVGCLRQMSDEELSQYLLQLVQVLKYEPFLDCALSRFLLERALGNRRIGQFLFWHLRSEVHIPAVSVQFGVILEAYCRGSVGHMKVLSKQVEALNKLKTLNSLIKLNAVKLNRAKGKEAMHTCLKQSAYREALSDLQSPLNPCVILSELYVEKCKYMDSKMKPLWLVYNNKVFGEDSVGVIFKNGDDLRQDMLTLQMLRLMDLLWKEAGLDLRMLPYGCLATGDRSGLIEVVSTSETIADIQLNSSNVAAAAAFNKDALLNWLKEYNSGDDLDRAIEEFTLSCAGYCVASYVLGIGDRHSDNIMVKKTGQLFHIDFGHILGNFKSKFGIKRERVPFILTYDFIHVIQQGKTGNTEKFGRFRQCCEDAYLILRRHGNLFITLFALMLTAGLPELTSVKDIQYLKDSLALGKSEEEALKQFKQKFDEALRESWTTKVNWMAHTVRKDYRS
# Test: Inhibition of PI3Kbeta (unknown origin) using PIP2 as substrate preincubated for 15 mins followed by substrate addition measured after 60 mins in presence of ATP by HTRF method
row,IC50 [µM],Compound
1,0.158,Cc1nncn1C1CCN(Cc2cc3nc(-c4cccc(O)c4)nc(N4CCOCC4)c3s2)CC1
2,0.1,Oc1cccc(-c2nc(N3CCOCC3)c3sc(CN4CCC(n5cnnc5C(F)(F)F)CC4)cc3n2)c1
3,1.26,FC(F)(F)c1nncn1C1CCN(Cc2cc3nc(-c4cccc5[nH]ncc45)nc(N4CCOCC4)c3s2)CC1
4,1,Cc1nncn1C1CCN(Cc2cc3nc(-c4cccc5[nH]ncc45)nc(N4CCOCC4)c3s2)CC1
5,0.794,FC(F)(F)c1nncn1C1CCN(Cc2cc3nc(-c4cccc5[nH]ccc45)nc(N4CCOCC4)c3s2)CC1
6,0.398,Cc1nncn1C1CCN(Cc2cc3nc(-c4cccc5[nH]ccc45)nc(N4CCOCC4)c3s2)CC1
7,0.316,Cc1nnc2n1[C@H]1CCN(Cc3cc4nc(-c5cccc6[nH]ccc56)nc(N5CCOCC5)c4s3)C[C@@H]1CC2 (relative stereo)
8,0.1,FC(F)(F)c1nnc2n1[C@H]1CCN(Cc3cc4nc(-c5cccc6[nH]ccc56)nc(N5CCOCC5)c4s3)C[C@H]1CC2 (relative stereo)
9,0.501,Cc1nnc2n1[C@H]1CCN(Cc3cc4nc(-c5cccc6[nH]ncc56)nc(N5CCOCC5)c4s3)C[C@@H]1CC2 (relative stereo)
10,0.0501,Oc1cccc(-c2nc(N3CCOCC3)c3sc(CN4CC[C@H]5[C@@H](CCc6nnc(C(F)(F)F)n65)C4)cc3n2)c1 (relative stereo)
11,0.398,FC(F)(F)c1nnc2n1[C@H]1CCN(Cc3cc4nc(-c5cccc6[nH]ncc56)nc(N5CCOCC5)c4s3)C[C@H]1CC2 (relative stereo)
12,0.316,Cc1nnc2n1[C@H]1CCN(Cc3cc4nc(-c5cccc6[nH]ccc56)nc(N5CCOCC5)c4s3)C[C@H]1CC2 (relative stereo)
13,0.631,FC(F)(F)c1nnc2n1[C@H]1CCN(Cc3cc4nc(-c5cccc6[nH]ncc56)nc(N5CCOCC5)c4s3)C[C@@H]1CC2 (relative stereo)
14,0.126,Cc1nnc2n1[C@H]1CCN(Cc3cc4nc(-c5cccc(O)c5)nc(N5CCOCC5)c4s3)C[C@@H]1CC2 (relative stereo)
15,0.0501,Oc1cccc(-c2nc(N3CCOCC3)c3sc(CN4CC[C@H]5[C@H](CCc6nnc(C(F)(F)F)n65)C4)cc3n2)c1 (relative stereo)
16,0.158,FC(F)(F)c1nnc2n1[C@H]1CCN(Cc3cc4nc(-c5cccc6[nH]ccc56)nc(N5CCOCC5)c4s3)C[C@@H]1CC2 (relative stereo)
17,1.26,Cc1nnc2n1[C@H]1CCN(Cc3cc4nc(-c5cccc6[nH]ncc56)nc(N5CCOCC5)c4s3)C[C@H]1CC2 (relative stereo)

# Molecular target: Phosphatidylinositol 4,5-bisphosphate 3-kinase catalytic subunit alpha isoform (Homo sapiens, UniProt P42336)
# Sequence (P42336 whole entry, canonical isoform): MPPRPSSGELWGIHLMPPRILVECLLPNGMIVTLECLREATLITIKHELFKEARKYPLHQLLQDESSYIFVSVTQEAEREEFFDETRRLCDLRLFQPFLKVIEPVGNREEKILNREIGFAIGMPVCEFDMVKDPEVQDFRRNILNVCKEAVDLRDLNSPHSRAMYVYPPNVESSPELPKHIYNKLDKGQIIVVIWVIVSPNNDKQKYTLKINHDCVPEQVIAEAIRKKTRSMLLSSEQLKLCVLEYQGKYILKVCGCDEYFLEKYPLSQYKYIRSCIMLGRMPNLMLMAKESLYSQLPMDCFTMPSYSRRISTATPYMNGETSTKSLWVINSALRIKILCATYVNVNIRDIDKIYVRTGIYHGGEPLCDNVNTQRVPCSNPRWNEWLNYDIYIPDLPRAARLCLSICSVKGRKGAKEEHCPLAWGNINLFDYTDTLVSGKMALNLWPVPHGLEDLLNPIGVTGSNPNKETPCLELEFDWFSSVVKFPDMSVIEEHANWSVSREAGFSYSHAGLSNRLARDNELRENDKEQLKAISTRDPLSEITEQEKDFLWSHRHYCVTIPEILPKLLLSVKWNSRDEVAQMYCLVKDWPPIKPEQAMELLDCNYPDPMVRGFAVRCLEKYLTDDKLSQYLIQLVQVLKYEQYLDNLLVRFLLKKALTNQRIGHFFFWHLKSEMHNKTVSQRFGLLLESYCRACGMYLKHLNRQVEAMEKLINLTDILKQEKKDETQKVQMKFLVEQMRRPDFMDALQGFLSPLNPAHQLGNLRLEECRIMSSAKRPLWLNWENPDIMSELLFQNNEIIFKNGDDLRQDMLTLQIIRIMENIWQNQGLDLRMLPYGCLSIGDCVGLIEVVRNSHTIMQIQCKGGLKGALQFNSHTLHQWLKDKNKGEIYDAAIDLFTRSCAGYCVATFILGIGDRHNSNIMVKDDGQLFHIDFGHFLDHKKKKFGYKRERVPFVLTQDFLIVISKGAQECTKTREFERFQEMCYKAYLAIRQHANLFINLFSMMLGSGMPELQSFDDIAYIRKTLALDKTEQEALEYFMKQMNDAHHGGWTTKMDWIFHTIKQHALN
# Test: Inhibition of PI3Kalpha (unknown origin) using PIP2 as substrate preincubated for 15 mins followed by substrate addition measured after 60 mins in presence of ATP by HTRF method
# In short: as §1
row,IC50 [µM],Compound
1,0.1,Cc1nncn1C1CCN(Cc2cc3nc(-c4cccc(O)c4)nc(N4CCOCC4)c3s2)CC1
2,0.0631,Oc1cccc(-c2nc(N3CCOCC3)c3sc(CN4CCC(n5cnnc5C(F)(F)F)CC4)cc3n2)c1
3,0.316,FC(F)(F)c1nncn1C1CCN(Cc2cc3nc(-c4cccc5[nH]ncc45)nc(N4CCOCC4)c3s2)CC1
4,0.316,Cc1nncn1C1CCN(Cc2cc3nc(-c4cccc5[nH]ncc45)nc(N4CCOCC4)c3s2)CC1
5,3.98,FC(F)(F)c1nncn1C1CCN(Cc2cc3nc(-c4cccc5[nH]ccc45)nc(N4CCOCC4)c3s2)CC1
6,2,Cc1nncn1C1CCN(Cc2cc3nc(-c4cccc5[nH]ccc45)nc(N4CCOCC4)c3s2)CC1
7,2,Cc1nnc2n1[C@H]1CCN(Cc3cc4nc(-c5cccc6[nH]ccc56)nc(N5CCOCC5)c4s3)C[C@@H]1CC2 (relative stereo)
8,1.58,FC(F)(F)c1nnc2n1[C@H]1CCN(Cc3cc4nc(-c5cccc6[nH]ccc56)nc(N5CCOCC5)c4s3)C[C@H]1CC2 (relative stereo)
9,0.158,Cc1nnc2n1[C@H]1CCN(Cc3cc4nc(-c5cccc6[nH]ncc56)nc(N5CCOCC5)c4s3)C[C@@H]1CC2 (relative stereo)
10,0.0316,Oc1cccc(-c2nc(N3CCOCC3)c3sc(CN4CC[C@H]5[C@@H](CCc6nnc(C(F)(F)F)n65)C4)cc3n2)c1 (relative stereo)
11,0.316,FC(F)(F)c1nnc2n1[C@H]1CCN(Cc3cc4nc(-c5cccc6[nH]ncc56)nc(N5CCOCC5)c4s3)C[C@H]1CC2 (relative stereo)
12,3.16,Cc1nnc2n1[C@H]1CCN(Cc3cc4nc(-c5cccc6[nH]ccc56)nc(N5CCOCC5)c4s3)C[C@H]1CC2 (relative stereo)
13,0.158,FC(F)(F)c1nnc2n1[C@H]1CCN(Cc3cc4nc(-c5cccc6[nH]ncc56)nc(N5CCOCC5)c4s3)C[C@@H]1CC2 (relative stereo)
14,0.1,Cc1nnc2n1[C@H]1CCN(Cc3cc4nc(-c5cccc(O)c5)nc(N5CCOCC5)c4s3)C[C@@H]1CC2 (relative stereo)
15,0.0631,Oc1cccc(-c2nc(N3CCOCC3)c3sc(CN4CC[C@H]5[C@H](CCc6nnc(C(F)(F)F)n65)C4)cc3n2)c1 (relative stereo)
16,0.501,FC(F)(F)c1nnc2n1[C@H]1CCN(Cc3cc4nc(-c5cccc6[nH]ccc56)nc(N5CCOCC5)c4s3)C[C@@H]1CC2 (relative stereo)
17,1.58,Cc1nnc2n1[C@H]1CCN(Cc3cc4nc(-c5cccc6[nH]ncc56)nc(N5CCOCC5)c4s3)C[C@H]1CC2 (relative stereo)

# — ChEMBL document CHEMBL4052600 (J Med Chem, 2017)
